According to ChEMBL document CHEMBL4014327 (J Med Chem, 2017):
In brackets after ≈: the same amount, converted by molar mass.

What was measured:
[1] = Apparent intrinsic clearance in human liver microsomes; assay type: ADME, microsome; details: read-out: CLH(app)
[2] = Lipophilicity, log D of compound; assay type: physicochemical; details: octanol/water
[3] = Fraction unbound in rat plasma; assay type: ADME, cell-free
How it was run: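 Fraction unbound in plasma measured by equilibrium dialysis.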

CYP2C8 = CYP2C8 (Homo sapiens, UniProt P10632); experiment: Inhibition of CYP2C8 in human liver microsomes at 3 uM; assay type: ADME
Chain of CYP2C8 (P10632 whole entry): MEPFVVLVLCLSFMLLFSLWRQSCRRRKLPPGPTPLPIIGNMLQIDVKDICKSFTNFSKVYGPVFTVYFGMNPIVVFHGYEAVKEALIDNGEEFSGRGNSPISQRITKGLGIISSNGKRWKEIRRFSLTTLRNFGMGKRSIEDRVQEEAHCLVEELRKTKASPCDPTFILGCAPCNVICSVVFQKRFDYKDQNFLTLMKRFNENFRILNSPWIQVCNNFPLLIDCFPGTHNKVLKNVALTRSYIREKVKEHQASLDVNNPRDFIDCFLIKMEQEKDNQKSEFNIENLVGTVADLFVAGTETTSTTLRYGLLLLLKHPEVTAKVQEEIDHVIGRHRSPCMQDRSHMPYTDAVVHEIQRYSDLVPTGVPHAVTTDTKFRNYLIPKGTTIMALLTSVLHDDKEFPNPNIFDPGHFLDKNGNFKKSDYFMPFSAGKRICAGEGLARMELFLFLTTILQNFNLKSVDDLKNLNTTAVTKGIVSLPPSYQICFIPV

CYP3A4 = CYP3A4 (Homo sapiens, UniProt P08684); experiment: Inhibition of CYP3A4 in human liver microsomes at 3 uM; assay type: ADME
Chain of CYP3A4 (P08684 whole entry): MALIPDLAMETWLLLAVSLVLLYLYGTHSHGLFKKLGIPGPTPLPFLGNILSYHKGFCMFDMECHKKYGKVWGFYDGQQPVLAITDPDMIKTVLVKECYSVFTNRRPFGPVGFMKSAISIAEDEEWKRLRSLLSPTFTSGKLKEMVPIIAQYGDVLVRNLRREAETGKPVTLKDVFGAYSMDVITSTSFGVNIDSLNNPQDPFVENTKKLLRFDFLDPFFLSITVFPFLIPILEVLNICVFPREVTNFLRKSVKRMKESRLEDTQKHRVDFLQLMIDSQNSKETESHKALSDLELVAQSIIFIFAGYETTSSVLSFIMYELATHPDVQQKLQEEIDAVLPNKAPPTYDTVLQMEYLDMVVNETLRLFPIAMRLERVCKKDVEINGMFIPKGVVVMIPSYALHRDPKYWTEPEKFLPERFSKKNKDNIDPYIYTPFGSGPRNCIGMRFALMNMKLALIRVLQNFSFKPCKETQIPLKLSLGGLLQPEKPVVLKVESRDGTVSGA

[4] = Solubility of compound in simulated fasted state intestinal fluid at pH 6.5; assay type: physicochemical
How it was run: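 Solubility of crystalline material measured in phosphate-buffered saline pH 6.7, unbuffered water pH 8.1 and simulated fasted-state intestinal fluid pH 6.5, reported in μg/mL.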

[5] = Half life in Wistar Han rat at 1 mg/kg, iv administered as single dose; assay type: ADME, organism-based; details: in vivo
[6] = Half life in Wistar Han rat at 5 mg/kg, po administered as single dose; assay type: ADME, organism-based; details: in vivo
[7] = Half life in Beagle dog at 1 mg/kg, iv administered as single dose; assay type: ADME, organism-based, Canis lupus familiaris; details: in vivo
Rattus norvegicus [8] = experiment: Plasma clearance in Wistar Han rat at 1 mg/kg, iv administered as single dose; assay type: ADME, organism-based; details: in vivo
Canis familiaris = experiment: Plasma clearance in Beagle dog at 1 mg/kg, iv administered as single dose; assay type: ADME, organism-based, Canis lupus familiaris; details: in vivo
[9] = Volume of distribution at steady state in Wistar Han rat at 1 mg/kg, iv administered as single dose; assay type: ADME, organism-based; details: in vivo, read-out: Vdss
How it was run: (§1)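 Single-dose pharmacokinetic study in male animals, with iv and separate oral administration. Steady-state volume of distribution was derived from plasma concentrations after the iv dose.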

[10] = Volume of distribution at steady state in cynomolgus monkey at 1 mg/kg, iv administered as single dose; assay type: ADME, organism-based, Macaca fascicularis; details: in vivo, read-out: Vdss; how it was run: as §1
[11] = Oral bioavailability in Wistar Han rat at 5 mg/kg administered as single dose; assay type: ADME, organism-based; details: in vivo
[12] = molecular target: MAP kinase-interacting serine/threonine-protein kinase 2 (Homo sapiens) (UniProt Q9HBH9); experiment: Inhibition of N-terminal-GST-tagged human full length MNK2 expressed in baculovirus at 200 nM
Chain of MAP kinase-interacting serine/threonine-protein kinase 2 (Homo sapiens) (Q9HBH9 whole entry, looked up): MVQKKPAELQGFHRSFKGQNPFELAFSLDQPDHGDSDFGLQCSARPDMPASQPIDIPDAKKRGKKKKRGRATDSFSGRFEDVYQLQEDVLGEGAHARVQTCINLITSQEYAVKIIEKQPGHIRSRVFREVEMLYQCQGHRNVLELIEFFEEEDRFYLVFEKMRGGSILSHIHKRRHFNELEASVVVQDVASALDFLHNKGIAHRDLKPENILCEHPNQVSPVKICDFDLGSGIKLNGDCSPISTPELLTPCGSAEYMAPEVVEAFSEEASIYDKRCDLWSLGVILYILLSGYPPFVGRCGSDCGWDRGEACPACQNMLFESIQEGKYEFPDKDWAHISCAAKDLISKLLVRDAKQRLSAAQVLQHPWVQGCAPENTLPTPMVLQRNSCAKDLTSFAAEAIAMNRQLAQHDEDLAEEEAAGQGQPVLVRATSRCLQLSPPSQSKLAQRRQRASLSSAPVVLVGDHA

[13] = molecular target: T1, Interleukin-1 receptor-associated kinase 4 (Homo sapiens) (UniProt Q9NWZ3); experiment: Inhibition of IRAK4 in human THP1 cell lysate at 200 nM
T1 sequence (whole entry): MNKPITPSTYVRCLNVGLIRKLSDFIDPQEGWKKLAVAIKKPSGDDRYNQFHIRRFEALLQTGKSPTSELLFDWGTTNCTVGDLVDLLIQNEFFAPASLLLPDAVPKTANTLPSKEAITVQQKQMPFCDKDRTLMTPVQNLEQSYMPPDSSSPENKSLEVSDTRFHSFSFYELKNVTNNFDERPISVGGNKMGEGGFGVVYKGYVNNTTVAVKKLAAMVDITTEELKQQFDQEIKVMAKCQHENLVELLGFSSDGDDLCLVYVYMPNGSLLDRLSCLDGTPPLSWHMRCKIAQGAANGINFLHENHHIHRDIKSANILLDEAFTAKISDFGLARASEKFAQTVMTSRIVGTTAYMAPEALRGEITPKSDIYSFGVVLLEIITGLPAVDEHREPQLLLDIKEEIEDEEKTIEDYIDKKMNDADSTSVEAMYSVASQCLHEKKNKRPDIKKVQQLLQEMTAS

[14] = molecular target: Casein kinase I isoform gamma-2 (Homo sapiens) (UniProt P78368); experiment: Inhibition of CK1gamma2 in human THP1 cell lysate at 200 nM
Chain of Casein kinase I isoform gamma-2 (Homo sapiens) (P78368 whole entry, looked up, canonical isoform): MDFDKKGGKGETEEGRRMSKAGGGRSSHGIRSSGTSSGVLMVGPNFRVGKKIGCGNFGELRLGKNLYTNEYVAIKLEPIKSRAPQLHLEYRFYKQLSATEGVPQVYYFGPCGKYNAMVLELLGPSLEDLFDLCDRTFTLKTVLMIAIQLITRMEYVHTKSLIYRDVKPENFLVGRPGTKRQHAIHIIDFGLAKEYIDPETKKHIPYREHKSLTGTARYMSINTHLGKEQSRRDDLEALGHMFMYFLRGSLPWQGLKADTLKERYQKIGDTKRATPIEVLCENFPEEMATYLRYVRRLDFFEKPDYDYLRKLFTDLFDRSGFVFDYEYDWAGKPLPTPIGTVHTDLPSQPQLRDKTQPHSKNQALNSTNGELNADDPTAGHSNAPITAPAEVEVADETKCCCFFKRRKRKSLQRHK

hERG (KCNH2) = hERG (KCNH2) (Homo sapiens, UniProt Q12809); experiment: Inhibition of human ERG at 100 uM by voltage clamp assay
Chain of hERG (KCNH2) (Q12809 whole entry): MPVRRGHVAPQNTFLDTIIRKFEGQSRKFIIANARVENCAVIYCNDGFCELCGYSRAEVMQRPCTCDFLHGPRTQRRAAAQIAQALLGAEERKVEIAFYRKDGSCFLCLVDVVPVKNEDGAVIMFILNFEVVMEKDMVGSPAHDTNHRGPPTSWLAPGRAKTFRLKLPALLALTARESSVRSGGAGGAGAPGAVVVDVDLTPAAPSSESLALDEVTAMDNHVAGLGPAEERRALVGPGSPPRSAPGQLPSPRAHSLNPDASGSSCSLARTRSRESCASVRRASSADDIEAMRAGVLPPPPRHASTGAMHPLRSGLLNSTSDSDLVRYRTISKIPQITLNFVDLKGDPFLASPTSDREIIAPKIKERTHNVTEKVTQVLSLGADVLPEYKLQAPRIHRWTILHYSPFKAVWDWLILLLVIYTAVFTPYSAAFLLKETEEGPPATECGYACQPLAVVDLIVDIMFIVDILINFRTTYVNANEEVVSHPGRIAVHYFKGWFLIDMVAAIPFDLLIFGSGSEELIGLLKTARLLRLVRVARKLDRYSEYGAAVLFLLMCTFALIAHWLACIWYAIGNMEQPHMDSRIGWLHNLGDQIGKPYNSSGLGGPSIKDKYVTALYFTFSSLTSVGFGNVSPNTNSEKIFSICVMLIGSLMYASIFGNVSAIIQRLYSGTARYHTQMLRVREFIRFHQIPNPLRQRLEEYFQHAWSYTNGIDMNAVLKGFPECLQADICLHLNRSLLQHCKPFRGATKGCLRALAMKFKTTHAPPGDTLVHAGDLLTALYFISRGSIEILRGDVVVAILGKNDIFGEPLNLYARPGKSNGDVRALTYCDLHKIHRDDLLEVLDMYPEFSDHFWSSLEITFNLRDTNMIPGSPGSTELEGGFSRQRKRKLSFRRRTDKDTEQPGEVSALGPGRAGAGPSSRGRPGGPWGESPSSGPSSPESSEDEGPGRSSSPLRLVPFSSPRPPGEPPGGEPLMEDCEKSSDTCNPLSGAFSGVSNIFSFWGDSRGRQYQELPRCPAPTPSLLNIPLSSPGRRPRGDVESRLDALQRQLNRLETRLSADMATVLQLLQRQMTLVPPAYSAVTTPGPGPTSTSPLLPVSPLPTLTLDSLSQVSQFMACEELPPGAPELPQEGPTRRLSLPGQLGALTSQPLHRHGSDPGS
How it was run: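 hERG current measured by voltage clamp, test compound at 100 μM; percent current inhibition.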

Cytochrome P450 2C19 = Cytochrome P450 2C19 (Homo sapiens, UniProt P33261); experiment: Time dependent inhibition of CYP2C19 in human liver microsomes at 100 uM; assay type: ADME
Chain of Cytochrome P450 2C19 (P33261 whole entry): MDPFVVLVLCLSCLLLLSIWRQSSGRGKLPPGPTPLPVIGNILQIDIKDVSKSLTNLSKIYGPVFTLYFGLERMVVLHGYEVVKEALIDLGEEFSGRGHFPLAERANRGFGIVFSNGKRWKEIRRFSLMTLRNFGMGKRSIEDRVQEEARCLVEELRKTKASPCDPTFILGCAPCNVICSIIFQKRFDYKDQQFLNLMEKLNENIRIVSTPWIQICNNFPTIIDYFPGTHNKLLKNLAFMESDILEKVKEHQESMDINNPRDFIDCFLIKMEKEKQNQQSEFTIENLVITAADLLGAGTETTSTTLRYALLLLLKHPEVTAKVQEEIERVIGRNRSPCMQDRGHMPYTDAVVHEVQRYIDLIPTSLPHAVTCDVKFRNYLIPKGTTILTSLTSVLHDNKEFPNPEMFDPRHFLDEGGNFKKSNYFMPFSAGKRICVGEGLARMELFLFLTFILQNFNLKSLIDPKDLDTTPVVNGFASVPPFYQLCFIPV
How it was run: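 Time-dependent inhibition assessed in pooled human liver microsomes with probe substrates, test compound at 100 μM.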

Cytochrome P450 2D6 = Cytochrome P450 2D6 (Homo sapiens, UniProt P10635); experiment: Time dependent inhibition of CYP2D6 in human liver microsomes at 100 uM; assay type: ADME
Chain of Cytochrome P450 2D6 (P10635 whole entry): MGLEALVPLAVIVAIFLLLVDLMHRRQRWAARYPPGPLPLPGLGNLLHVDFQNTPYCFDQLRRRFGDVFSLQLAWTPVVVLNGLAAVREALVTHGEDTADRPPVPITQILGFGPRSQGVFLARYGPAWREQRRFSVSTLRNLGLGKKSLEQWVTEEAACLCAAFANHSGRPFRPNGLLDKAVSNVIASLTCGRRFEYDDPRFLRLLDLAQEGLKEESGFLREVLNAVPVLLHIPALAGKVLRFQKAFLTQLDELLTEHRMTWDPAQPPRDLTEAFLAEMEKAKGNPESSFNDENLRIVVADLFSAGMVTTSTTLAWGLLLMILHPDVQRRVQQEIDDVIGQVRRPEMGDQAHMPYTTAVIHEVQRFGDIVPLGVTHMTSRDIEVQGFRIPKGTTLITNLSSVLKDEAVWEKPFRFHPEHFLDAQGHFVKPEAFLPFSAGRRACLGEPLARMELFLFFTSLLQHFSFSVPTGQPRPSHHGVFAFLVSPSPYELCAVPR
How it was run: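 Pooled human liver microsomes with CYP probe substrates. Time-dependent inhibition was assessed across CYP1A2, 2B6, 2C8, 2C9, 2C19 and 2D6, with test compound at 100 μM.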

Rattus norvegicus [15] = experiment: Inhibition of LPS induced TNFalpha secretion in Sprague-Dawley rat assessed as decrease in TNFalpha level in serum at 1 mg/kg, po pretreated for 1 hr followed by LPS challenge measured after 1.5 hrs relative to control; assay type: functional
How it was run: (§2)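 Male Sprague-Dawley rats, 6-8 weeks old, n = 6-9 per group. Test article was given orally at 0.3, 1, 3 or 30 mg/kg as a solution or suspension in 0.5% methylcellulose and 2% Tween 80 in water; controls received vehicle alone. Ultrapure LPS (0.01 mg/kg) was given iv 1 h later. Blood was drawn 1.5 h after challenge, and serum TNF was measured by MSD.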

Rattus norvegicus [16] = experiment: Inhibition of LPS induced TNFalpha secretion in Sprague-Dawley rat assessed as decrease in TNFalpha level in serum at 3 mg/kg, po pretreated for 1 hr followed by LPS challenge measured after 1.5 hrs relative to control; assay type: functional; how it was run: as §2
Rattus norvegicus [17] = experiment: Inhibition of LPS induced TNFalpha secretion in po dosed Sprague-Dawley rat assessed as decrease in TNFalpha level in serum pretreated for 1 hr followed by LPS challenge measured after 1.5 hrs relative to control; assay type: functional, organism-based; how it was run: as §2
Plasma [18] = experiment: Free plasma concentration in Sprague-Dawley rat LPS model at 1 mg/kg, po after 2.5 hrs; assay type: ADME, organism-based; details: in vivo
How it was run: (§3)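 Male Sprague−Dawley rats, 6−8 weeks old, n = 6−9 per group. Dosed orally at 0.3, 1, 3 or 30 mg/kg in 0.5% methylcellulose/2% Tween 80 in water. Ultrapure LPS 0.01 mg/kg iv given 1 h after dosing. Plasma exposure taken 2.5 h after oral dosing and reported as free concentration using fraction unbound in rat plasma.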

Plasma [19] = experiment: Free plasma concentration in Sprague-Dawley rat LPS model at 30 mg/kg, po after 2.5 hrs; assay type: ADME, organism-based; details: in vivo; how it was run: as §3

Q: Which microsomal CLint [1] does the source give for `CC[C@@H]1[C@H](F)C(=O)N[C@@H]1COc1nccc2cc(C(N)=O)c(OC)cc12` [ZIMLOVISERTIB] here?
A: 25 µL/min/mg

Q: What about the logD [2] of the same molecule?
A: 2

Q: And the fraction unbound [3]?
A: 0.3

Q: What about the inhibition at 3 µM (CYP2C8) of the same molecule?
A: < 5%

Q: What about the inhibition at 3 µM (CYP3A4) of the same molecule?
A: < 5%

Q: And the solubility [4]?
A: 62 µg/mL (≈ 172 µM)

Q: And the half-life [5]?
A: 0.6 h

Q: And the half-life [6]?
A: 1.4 to 2.1 h

Q: And the half-life [7]?
A: 1.1 h

Q: And the clearance (Rattus norvegicus [8])?
A: 56 mL/min/kg

Q: What about the clearance (Canis familiaris) of the same molecule?
A: 10 mL/min/kg

Q: What about the Vd [9] of the same molecule?
A: 1.8 L/kg

Q: And the Vd [10]?
A: 0.95 L/kg

Q: What about the bioavailability [11] of the same molecule?
A: 34 to 50%

Q: And the inhibition [12]?
A: > 70%

Q: What about the inhibition [13] of the same molecule?
A: > 50%

Q: And the inhibition [14]?
A: > 50%

Q: And the inhibition at 100 µM (hERG (KCNH2))?
A: 25%

Q: What about the TDI (Cytochrome P450 2C19) of the same molecule?
A: Not Active

Q: What about the TDI (Cytochrome P450 2D6) of the same molecule?
A: Not Active

Q: What about the inhibition in vivo at 1 mg/kg (Rattus norvegicus [15]) of the same molecule?
A: 52%

Q: And the inhibition in vivo at 3 mg/kg (Rattus norvegicus [16])?
A: 60%

Q: And the inhibition (Rattus norvegicus [17])?
A: Dose-dependent effect

Q: And the “Cp(f)” value (Plasma [18])?
A: 7.7 nM

Q: What about the “Cp(f)” value (Plasma [19]) of the same molecule?
A: 150 nM
